Measurements: ChEMBL document CHEMBL1157465, “Design, synthesis, and biological evaluation of novel 3-aryl-4-(1H-indole-3yl)-1,5-dihydro-2H-pyrrole-2-ones as vascular endothelial growth factor receptor (VEGF-R) inhibitors” (J Med Chem, 2008)

How the values were obtained:
Angiopoietin-1 receptor = Angiopoietin-1 receptor (Homo sapiens, UniProt Q02763); assay: Inhibition of human recombinant TIE2
Outline: (§1)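 Recombinant human tyrosine kinases (EPHB4, TIE2, VEGF-R2, VEGF-R3), expressed in Sf9 insect cells as GST- or His-fusions, with poly(Glu,Tyr) 4:1 as substrate. Conditions: 1 µM [γ-33P]ATP, pH 7.5 HEPES buffer with Mg/Mn, DTT and vanadate, 30 °C for 80 min, 1% DMSO. Ten concentrations were tested and IC50 came from scintillation counting of incorporated 33P.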

[1] = target: Insulin-like growth factor 1 receptor (Homo sapiens, UniProt P08069); assay: Inhibition of human recombinant IGF1R
Outline: (§2)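 Human kinases expressed in Sf9 cells via baculovirus as GST or His fusions and affinity purified. 33PanQinase assay in 60 mM HEPES-NaOH pH 7.5, 3 mM MgCl2, 3 mM MnCl2, 3 µM orthovanadate, 1.2 mM DTT, 1 µM [γ-33P]ATP, 1% DMSO; 30 °C, 80 min. Substrates: poly(Glu,Tyr) 4:1 for ERBB2, IGF1-R and SRC; poly(Ala,Glu,Lys,Tyr) 6:2:5:1 for FLT3. IC50 from 10 concentrations by scintillation counting.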

[2] = target: T1, Receptor-type tyrosine-protein kinase FLT3 (Homo sapiens, UniProt P36888); assay: Inhibition of human recombinant FLT3; outline: as §2
T1 sequence (P36888 whole entry): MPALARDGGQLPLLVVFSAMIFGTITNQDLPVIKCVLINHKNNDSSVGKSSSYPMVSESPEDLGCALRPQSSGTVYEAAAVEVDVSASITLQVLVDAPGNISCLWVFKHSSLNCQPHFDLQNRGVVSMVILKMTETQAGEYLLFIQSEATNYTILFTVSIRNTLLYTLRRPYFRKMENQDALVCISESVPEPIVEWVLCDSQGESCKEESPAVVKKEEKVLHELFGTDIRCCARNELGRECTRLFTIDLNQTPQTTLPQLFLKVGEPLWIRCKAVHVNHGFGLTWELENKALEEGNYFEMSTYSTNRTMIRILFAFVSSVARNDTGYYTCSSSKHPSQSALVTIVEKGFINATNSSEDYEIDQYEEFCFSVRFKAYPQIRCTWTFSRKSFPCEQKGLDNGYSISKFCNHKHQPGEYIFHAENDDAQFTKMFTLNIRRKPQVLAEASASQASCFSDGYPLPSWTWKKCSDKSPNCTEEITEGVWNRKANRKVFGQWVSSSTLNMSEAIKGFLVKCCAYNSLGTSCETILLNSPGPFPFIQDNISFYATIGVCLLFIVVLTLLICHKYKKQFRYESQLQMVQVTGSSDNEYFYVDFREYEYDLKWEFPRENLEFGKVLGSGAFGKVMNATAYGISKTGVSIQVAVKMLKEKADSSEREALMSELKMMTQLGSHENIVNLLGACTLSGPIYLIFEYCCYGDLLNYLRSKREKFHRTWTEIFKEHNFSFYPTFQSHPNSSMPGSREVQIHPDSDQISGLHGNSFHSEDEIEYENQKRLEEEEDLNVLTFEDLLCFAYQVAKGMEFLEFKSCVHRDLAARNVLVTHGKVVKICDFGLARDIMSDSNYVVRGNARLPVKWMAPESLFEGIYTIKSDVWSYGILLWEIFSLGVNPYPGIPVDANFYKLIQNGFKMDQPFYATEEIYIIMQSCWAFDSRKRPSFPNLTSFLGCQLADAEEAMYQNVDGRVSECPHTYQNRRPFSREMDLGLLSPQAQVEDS

[3] = target: Vascular endothelial growth factor receptor 3 (Homo sapiens, UniProt P35916); assay: Inhibition of human recombinant VEGFR3; outline: as §1
[4] = target: Epidermal growth factor receptor (Homo sapiens, UniProt P00533); assay: Inhibition of human recombinant EGFR
Ephrin type-B receptor 4 = Ephrin type-B receptor 4 (Homo sapiens, UniProt P54760); assay: Inhibition of human recombinant EPHB4; outline: as §1
Homo sapiens [5] = species: Homo sapiens; assay: Antiangiogenic activity in VEGF-induced HLMEC assessed as sprouts per bead at 1.3 uM after 24 hrs by sprouting assay; type: functional
Outline: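 HLMEC seeded on cytodex-3 microcarrier beads and embedded in 3D fibrinogen gel with 20 ng/mL VEGF plus compound at a final 1.3 or 2.6 µM (from 1 mM DMSO stock). Gel polymerised with 0.65 U/mL thrombin and overlaid with MCDB131, 5% FCS, 5% human serum and 200 U/mL Trasylol. Negative control: gel without growth factors. After 24 h, fixed in 1% PFA; sprouts per 50 beads counted microscopically. Triplicates per condition, n = 9 experiments.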

[6] = target: Proto-oncogene tyrosine-protein kinase Src (Homo sapiens, UniProt P12931); assay: Inhibition of human recombinant SRC; outline: as §2
[7] = target: Vascular endothelial growth factor receptor 2 (Homo sapiens, UniProt P35968); assay: Inhibition of human recombinant VEGFR2; outline: as §1
Homo sapiens [8] = species: Homo sapiens; assay: Induction of apoptosis in HDMEC at 2.1 uM after 5 hrs; type: functional
Outline: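 Positive-control condition: HDMEC treated 5 h at 2.1 µM. Adherent cells plus supernatant stained for cleaved caspase-3 and analysed by FACS as percent apoptotic cells. Repeated three times.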

[9] = target: Casein kinase II subunit alpha (Homo sapiens, UniProt P68400); assay: Inhibition of human recombinant CK2A1
Outline: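 Human kinases expressed in Sf9 cells by baculovirus as GST or His fusions and affinity purified. Radiometric 33PanQinase assay: 60 mM HEPES-NaOH pH 7.5, 3 mM MgCl2, 3 mM MnCl2, 3 µM orthovanadate, 1.2 mM DTT, 1 µM [γ-33P]ATP, 50-400 ng enzyme, 1% DMSO; 30 °C, 80 min. Substrates: B-Raf-VE, MEK1 KM; CDK2/CycA, histone H1; CK2-A1, casein; COT, autophosphorylation. IC50 from 10 concentrations; 33Pi incorporation by scintillation.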

[10] = target: Receptor tyrosine-protein kinase erbB-2 (Homo sapiens, UniProt P04626); assay: Inhibition of human recombinant ERBB2; outline: as §2

Chain of Insulin-like growth factor 1 receptor (P08069 31-736 limits assumed): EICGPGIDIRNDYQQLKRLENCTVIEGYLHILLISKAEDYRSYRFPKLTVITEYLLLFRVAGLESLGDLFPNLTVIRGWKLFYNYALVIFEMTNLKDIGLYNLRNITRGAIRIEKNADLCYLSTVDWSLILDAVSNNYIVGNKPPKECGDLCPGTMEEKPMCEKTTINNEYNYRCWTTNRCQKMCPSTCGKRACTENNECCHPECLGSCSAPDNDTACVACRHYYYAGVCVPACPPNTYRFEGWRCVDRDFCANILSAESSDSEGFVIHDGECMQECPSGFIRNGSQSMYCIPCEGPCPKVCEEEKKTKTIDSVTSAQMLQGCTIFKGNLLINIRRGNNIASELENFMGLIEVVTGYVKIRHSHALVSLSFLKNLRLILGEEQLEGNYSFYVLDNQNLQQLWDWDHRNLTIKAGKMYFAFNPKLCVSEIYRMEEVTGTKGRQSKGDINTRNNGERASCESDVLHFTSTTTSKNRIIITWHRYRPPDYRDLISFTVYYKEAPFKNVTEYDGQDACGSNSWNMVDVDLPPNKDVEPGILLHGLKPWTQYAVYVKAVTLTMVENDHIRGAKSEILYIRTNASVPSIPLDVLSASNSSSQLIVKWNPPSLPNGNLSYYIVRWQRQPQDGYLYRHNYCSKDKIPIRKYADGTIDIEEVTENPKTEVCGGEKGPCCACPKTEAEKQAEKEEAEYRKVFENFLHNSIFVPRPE
Chain of Insulin-like growth factor 1 receptor (P08069 741-1367 limits assumed): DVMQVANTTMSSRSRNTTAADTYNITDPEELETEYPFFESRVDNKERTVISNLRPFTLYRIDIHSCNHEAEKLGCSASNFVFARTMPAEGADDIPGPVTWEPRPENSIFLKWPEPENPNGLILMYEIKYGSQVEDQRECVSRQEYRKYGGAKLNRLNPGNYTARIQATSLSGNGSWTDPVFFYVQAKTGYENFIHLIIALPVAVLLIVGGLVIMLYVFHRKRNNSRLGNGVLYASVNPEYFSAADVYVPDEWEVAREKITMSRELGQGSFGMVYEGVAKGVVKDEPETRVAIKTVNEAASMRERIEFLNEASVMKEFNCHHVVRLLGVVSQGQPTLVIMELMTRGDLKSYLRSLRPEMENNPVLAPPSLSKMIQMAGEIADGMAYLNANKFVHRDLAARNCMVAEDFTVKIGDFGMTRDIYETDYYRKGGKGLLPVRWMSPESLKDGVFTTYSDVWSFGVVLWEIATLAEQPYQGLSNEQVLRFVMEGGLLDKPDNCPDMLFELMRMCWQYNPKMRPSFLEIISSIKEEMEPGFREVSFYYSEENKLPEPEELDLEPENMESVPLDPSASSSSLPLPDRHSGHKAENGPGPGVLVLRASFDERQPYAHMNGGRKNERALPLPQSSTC
Chain of Angiopoietin-1 receptor (Q02763 whole entry, the tested form may be a part): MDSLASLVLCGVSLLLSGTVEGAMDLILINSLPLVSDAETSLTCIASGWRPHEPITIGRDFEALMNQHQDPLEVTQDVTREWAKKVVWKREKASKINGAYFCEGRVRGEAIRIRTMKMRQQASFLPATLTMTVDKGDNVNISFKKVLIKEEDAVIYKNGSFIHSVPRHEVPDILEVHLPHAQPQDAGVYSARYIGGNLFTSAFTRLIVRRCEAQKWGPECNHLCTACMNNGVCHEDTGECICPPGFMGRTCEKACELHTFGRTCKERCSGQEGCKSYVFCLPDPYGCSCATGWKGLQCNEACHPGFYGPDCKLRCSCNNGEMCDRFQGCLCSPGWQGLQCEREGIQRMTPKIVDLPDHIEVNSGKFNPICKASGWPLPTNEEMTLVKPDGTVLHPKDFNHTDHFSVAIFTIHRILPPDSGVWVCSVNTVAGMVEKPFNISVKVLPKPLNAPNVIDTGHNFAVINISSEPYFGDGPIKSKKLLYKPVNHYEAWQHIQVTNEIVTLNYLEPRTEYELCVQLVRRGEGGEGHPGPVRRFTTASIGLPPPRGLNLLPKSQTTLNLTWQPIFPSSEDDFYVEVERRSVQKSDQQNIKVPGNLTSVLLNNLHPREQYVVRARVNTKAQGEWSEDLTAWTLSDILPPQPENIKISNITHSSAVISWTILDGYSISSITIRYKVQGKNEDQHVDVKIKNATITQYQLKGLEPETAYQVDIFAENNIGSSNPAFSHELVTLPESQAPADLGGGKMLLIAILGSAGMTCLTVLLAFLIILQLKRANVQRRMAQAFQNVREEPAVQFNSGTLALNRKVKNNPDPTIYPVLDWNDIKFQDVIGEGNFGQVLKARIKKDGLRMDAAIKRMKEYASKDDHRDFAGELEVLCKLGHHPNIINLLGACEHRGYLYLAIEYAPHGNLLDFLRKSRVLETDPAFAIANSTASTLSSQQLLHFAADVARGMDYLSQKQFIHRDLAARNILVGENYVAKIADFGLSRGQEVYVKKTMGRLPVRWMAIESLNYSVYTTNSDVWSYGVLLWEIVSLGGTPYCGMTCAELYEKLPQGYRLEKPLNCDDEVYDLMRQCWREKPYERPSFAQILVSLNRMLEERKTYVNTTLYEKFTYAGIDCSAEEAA
Chain of Proto-oncogene tyrosine-protein kinase Src (P12931 2-536 limits assumed): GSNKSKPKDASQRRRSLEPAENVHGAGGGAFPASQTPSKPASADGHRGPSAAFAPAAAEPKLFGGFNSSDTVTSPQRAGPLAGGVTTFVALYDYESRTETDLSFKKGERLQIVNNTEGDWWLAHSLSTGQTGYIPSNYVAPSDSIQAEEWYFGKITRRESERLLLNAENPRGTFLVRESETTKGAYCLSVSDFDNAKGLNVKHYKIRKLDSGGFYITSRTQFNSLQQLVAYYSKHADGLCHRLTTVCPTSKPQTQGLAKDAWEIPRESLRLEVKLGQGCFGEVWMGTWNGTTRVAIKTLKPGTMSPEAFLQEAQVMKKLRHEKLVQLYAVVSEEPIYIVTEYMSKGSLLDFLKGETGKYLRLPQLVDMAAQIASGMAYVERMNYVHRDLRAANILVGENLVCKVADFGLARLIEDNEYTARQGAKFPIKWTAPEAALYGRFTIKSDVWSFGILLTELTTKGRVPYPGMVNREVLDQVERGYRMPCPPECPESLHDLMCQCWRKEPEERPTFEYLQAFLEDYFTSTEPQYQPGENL
Chain of Vascular endothelial growth factor receptor 3 (P35916 whole entry): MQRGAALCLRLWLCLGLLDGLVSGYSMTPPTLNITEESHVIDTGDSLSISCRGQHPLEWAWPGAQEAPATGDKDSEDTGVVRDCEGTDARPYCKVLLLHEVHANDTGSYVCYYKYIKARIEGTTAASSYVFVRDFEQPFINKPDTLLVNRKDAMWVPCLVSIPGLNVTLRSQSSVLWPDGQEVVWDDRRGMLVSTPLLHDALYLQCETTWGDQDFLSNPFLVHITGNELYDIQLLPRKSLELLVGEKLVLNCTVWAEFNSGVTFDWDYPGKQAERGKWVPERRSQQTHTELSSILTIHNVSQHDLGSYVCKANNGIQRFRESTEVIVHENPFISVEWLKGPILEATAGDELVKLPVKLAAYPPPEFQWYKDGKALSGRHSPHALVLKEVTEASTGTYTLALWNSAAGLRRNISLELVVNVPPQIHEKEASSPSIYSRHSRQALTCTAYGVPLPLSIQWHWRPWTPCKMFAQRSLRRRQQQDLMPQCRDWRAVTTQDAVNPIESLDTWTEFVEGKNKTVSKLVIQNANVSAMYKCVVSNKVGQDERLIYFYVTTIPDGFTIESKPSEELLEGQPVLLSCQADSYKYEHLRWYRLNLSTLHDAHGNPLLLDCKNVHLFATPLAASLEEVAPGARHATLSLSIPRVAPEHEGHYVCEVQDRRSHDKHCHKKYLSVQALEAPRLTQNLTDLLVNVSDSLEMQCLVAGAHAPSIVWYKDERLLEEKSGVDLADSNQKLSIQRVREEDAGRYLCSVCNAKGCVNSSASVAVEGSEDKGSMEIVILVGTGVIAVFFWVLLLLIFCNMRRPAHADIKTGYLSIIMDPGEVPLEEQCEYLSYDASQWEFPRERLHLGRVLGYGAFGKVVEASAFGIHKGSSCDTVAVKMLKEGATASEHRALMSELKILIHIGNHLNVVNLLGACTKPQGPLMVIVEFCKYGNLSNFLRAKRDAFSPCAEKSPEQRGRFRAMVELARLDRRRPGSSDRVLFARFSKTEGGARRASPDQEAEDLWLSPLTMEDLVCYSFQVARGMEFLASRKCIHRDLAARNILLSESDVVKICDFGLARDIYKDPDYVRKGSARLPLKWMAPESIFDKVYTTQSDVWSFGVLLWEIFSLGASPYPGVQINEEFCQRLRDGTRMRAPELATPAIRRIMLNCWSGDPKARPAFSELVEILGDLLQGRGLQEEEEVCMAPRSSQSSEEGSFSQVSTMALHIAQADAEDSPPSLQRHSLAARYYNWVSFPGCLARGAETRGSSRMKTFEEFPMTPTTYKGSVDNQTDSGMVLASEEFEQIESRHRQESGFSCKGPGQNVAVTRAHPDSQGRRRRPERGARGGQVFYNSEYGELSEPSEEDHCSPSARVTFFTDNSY
Chain of Casein kinase II subunit alpha (P68400 whole entry, the tested form may be a part): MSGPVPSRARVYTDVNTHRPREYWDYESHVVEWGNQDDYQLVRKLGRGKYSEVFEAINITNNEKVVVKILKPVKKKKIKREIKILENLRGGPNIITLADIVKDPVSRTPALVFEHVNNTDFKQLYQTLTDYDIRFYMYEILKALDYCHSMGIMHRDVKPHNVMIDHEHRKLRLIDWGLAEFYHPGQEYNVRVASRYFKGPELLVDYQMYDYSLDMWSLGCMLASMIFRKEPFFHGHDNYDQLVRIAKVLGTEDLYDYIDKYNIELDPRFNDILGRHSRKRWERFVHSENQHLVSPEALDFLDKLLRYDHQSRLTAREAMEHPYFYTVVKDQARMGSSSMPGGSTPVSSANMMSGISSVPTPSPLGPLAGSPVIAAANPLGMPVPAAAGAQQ

IC50 (Angiopoietin-1 receptor) | IC50 [1] | IC50 [2] | IC50 [3] | IC50 [4] | IC50 (Ephrin type-B receptor 4) | IC50 [6] | IC50 [7] | IC50 [9] | IC50 [10] | SMILES | inhibition (Homo sapiens [5]) | Activity (Homo sapiens [8])
26 µM | 8.7 µM | 34 µM | 5.6 µM | 22 µM | 44 µM | 4.5 µM | 3.1 µM |  |  | COc1cc(C2=C(c3cn(COCC[Si](C)(C)C)c4ccccc34)CNC2=O)cc(OC)c1OC | 30% | 
 |  |  |  |  |  |  |  |  |  | CN[C@@H]1C[C@H]2O[C@@](C)([C@@H]1OC)n1c3ccccc3c3c4c(c5c6ccccc6n2c5c31)C(=O)NC4 |  | 63.9%
11 µM | 18 µM | 36 µM | 1.7 µM |  |  | 9.1 µM | 1.6 µM | > 50 µM | 36 µM | COc1cc(C2=C(c3cn(COCc4ccccc4)c4ccccc34)CNC2=O)cc(OC)c1OC |  | 
